Compound activity: PubChem BioAssay, Broad Institute
Sampled rows, rich in hits. Any-hit rate of the full collection: about 2.6%.
SR-BI uptake up: activators of SR-BI mediated DiI-HDL uptake, primary screen, ldlA[mSR-BI] CHO cells, DiI fluorescence; 3 h; 100 = double the neutral-control signal; activation, % at 12.5 µM; 320,000 tested, 0.096% active;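 active means mean replicate activation of at least 60% and every replicate at or above 60%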;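 further: 0% = median plate neutral-control signal and 100% = twice that signal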
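Material: SR-BI-overexpressing, LDLR-lacking CHO cells | Dosing: Single compound concentration, delivered by pin transfer | Probe or stimulus: Labelled HDL, 10 µg/mL | Signal: Bottom-read cell fluorescence after medium removal, ex 550/em 595 nm | Schedule: 3 h, 37 °C | Evaluation: HDL uptake via cellular fluorescence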
dFosB activator: activators of delta FosB homodimer, primary screen, biochemical, fluorescence polarization, TAMRA-CDK5 oligo, single point; 340,000 tested, 0.99% active; activation, % at 25 µM; purified delta FosB; percent of positive-control signal above neutral wells; AID 493131, 2011;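 active means mean activation above about 17%, with every replicate also reaching it, limit read from the data, passing the limit was not always enough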
PvdQ inh: P. aeruginosa PvdQ acylase inhibitors, primary screen, biochemical, fluorescence, plate reader and imaging, single point; PvdQ acylase [Pseudomonas aeruginosa LESB58]; purified PvdQ acylase; inhibition, % at 10 µM; 340,000 tested, 0.063% active; in the data active means inhibition above about 30%, passing the limit was not always enough;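 further: 0% = vehicle neutral wells and 100% = reference inhibitor wells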
rRNA inh HTS: reduced GFP signal of wild-type E. coli, primary screen, bacterial rRNA inhibitor project, GFP/RFP fluorescence, OD600, single point; E. coli WT GFP vs humanized-ribosome RFP mutants, 24 h; active compounds read low; DMSO median 0, no signal -100; GFP signal change (wild-type ribosome), % (test concentration not listed); 350,000 tested, 1.6% active; AID 720706, 2013;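 active means significant combined selectivity score with lowered wild-type GFP, culture density cut under 30%, mutant RFP and density less affected; inactive means any of these conditions unmet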
SR-BI DiI inh: inhibitors of SR-BI mediated HDL lipid uptake, primary screen, ldlA[mSR-BI] cells, fluorescence, single point. Scavenger receptor class B member 1 (Mus musculus), Q61009. 320,000 tested, 0.96% active. inhibition, % at 12.5 µM. ldlA[mSR-BI] CHO cells, DiI-HDL uptake fluorescence, 3 h;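 active means mean replicate inhibition of at least 70% and a set share of replicates each scoring 70 or more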;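 further: 0% = median of neutral control wells and 100% = median of positive control wells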
Target sequence (Q61009 whole entry, looked up): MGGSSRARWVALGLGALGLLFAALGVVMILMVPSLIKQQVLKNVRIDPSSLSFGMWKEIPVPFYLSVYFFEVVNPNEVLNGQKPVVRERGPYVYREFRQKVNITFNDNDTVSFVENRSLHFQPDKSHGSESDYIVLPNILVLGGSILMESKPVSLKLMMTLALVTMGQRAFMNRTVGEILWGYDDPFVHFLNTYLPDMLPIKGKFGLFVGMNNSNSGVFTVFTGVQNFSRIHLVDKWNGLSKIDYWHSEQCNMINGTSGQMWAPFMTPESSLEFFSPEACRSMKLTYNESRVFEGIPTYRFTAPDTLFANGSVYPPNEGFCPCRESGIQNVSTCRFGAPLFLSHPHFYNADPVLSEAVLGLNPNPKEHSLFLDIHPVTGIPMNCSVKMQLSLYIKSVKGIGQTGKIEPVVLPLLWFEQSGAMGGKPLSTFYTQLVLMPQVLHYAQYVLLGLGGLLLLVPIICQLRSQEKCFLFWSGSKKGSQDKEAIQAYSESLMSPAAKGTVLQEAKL
Xi reactivation: activators of inactive X chromosome reactivation, primary screen, imaging, XiGFP fibroblasts, GFP high-content imaging, set 2; activation, % at 7.58 µM; 360,000 tested, 0.055% active; XiGFP mouse fibroblasts, % GFP-positive cells imaging, 3 d; cells co-treated with 5-aza-dC sensitizer; scaled so ellipticine positive control = 100%;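 active means mean normalized replicate activation at least 10% and every replicate at or above 10%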;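 further: 0% = median of on-plate neutral control wells and 100% = ellipticine 6 µM median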
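Assay system – SV40-immortalized XiGFP fibroblast cells, line 68-5-11 · Buffer or medium – DMEM supplemented with 5-aza-dC as sensitizing agent · Dosing – one concentration, pinned · Benchmarks – positive control ellipticine, 6 µM final · Times – 3 days compound exposure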
* = called active by the depositor.

What do the screens show for `COc1ccc(CN(C)C(=S)Nc2ccc(OC(F)F)cc2)cc1`?
SR-BI uptake up: -13; dFosB activator: -7; PvdQ inh: -11; rRNA inh HTS: -20; SR-BI DiI inh: 13; Xi reactivation: 2

What do the screens show for `COc1cc(OC)c(C(=O)NCc2cccnc2)cc1OC`?
SR-BI uptake up: 31; dFosB activator: -6; PvdQ inh: -9; rRNA inh HTS: 12; SR-BI DiI inh: -31; Xi reactivation: 0

How did Cn1ncc(Br)c1C(=O)NC1C2CC3CC(C2)CC1C3 (stereo unspecified) do in these assays?
SR-BI uptake up: 14; dFosB activator: 0; PvdQ inh: 5; rRNA inh HTS: -30*; SR-BI DiI inh: -14; Xi reactivation: 0

What do the screens show for `CC(Sc1nnc(C2CC2)n1C)C(=O)Nc1ccc2c(c1)CCC2` (stereo unspecified)?
SR-BI uptake up: 26; dFosB activator: 3; PvdQ inh: -6; rRNA inh HTS: 8; SR-BI DiI inh: -26; Xi reactivation: 0

How did O=C(CSc1nc2scc(-c3ccccc3)c2c(=O)[nH]1)N1CCCCC1 do in these assays?
SR-BI uptake up: 20; dFosB activator: -16; PvdQ inh: -17; rRNA inh HTS: -35*; SR-BI DiI inh: -20; Xi reactivation: 0

What do the screens show for `O=C(Cc1coc2cc(O)ccc12)N1CCN(S(=O)(=O)c2ccc(Br)cc2)CC1`?
SR-BI uptake up: -20; dFosB activator: -13; PvdQ inh: -4; rRNA inh HTS: -20*; SR-BI DiI inh: 20; Xi reactivation: 0

What do the screens show for `O=C(COC(=O)C1CCCCC1)Nc1cccc(Br)c1`?
SR-BI uptake up: 63*; dFosB activator: -12; PvdQ inh: -13; rRNA inh HTS: 5; SR-BI DiI inh: -63; Xi reactivation: 0

How did CCOc1ccc(C2c3[nH]c4ccccc4c3C[C@H]3C(=O)N(C4CCN(Cc5ccccc5)CC4)CC(=O)N23)cc1OC (stereo partly specified) do in these assays?
SR-BI uptake up: 41; dFosB activator: 35*; PvdQ inh: -10; rRNA inh HTS: 9; SR-BI DiI inh: -41; Xi reactivation: 0

How did CCc1ccc(OCc2n[nH]c(=S)n2C(C)CCCC(C)C)cc1 (stereo unspecified) do in these assays?
SR-BI uptake up: 18; dFosB activator: -12; PvdQ inh: 13; rRNA inh HTS: 10; SR-BI DiI inh: -18; Xi reactivation: 0

How did COc1ccc(-c2cnc3c(c2)C(=O)N([C@H](C)CO)C[C@H](C)[C@H](CN(C)S(=O)(=O)c2cccs2)O3)cc1 do in these assays?
rRNA inh HTS: 1; Xi reactivation: 0

Results for c1ccc(C(c2ccccc2)c2noc(CN3CCC(c4ccncc4)CC3)n2)cc1 ?
SR-BI uptake up: 19; dFosB activator: -8; PvdQ inh: 15; rRNA inh HTS: -43*; SR-BI DiI inh: -19; Xi reactivation: 0

What do the screens show for `Oc1ccc(Nc2nc(N3CCCC3)c3ccccc3n2)cc1`?
SR-BI uptake up: 14; dFosB activator: 80*; PvdQ inh: 9; rRNA inh HTS: -25; SR-BI DiI inh: -14

How did COC(=O)Cn1c(C)nc([N+](=O)[O-])c1Br do in these assays?
SR-BI uptake up: 6; dFosB activator: 0; PvdQ inh: -16; rRNA inh HTS: 11; SR-BI DiI inh: -6; Xi reactivation: 0

What do the screens show for `O=C(Cc1cccc2ccccc12)OCn1nnc2ccccc2c1=O`?
SR-BI uptake up: 18; dFosB activator: 3; PvdQ inh: 5; rRNA inh HTS: -18*; SR-BI DiI inh: -18; Xi reactivation: 0
